This is an account of results in ChEMBL document CHEMBL4402517, “Rational modification of Mannich base-type derivatives as novel antichagasic compounds: Synthesis, in vitro and in vivo evaluation” (Bioorg Med Chem, 2019).

A word on the IC50: it is the midpoint of a concentration-inhibition curve.

Data set [1] in a line: Genotoxicity in Salmonella typhimurium TA1535 harboring pSK1002 assessed as umu gene induction at 0.004 mg/ml in absence of Sprague-Dawley rat liver S9 fraction metabolic activation by SOS/umu assay relative to control. Type of data set: toxicity. Conditions: salmonella enterica subsp. enterica serovar typhimurium, read-out: FC. In outline:
(§1)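 umu induction in S. typhimurium TA1535/pSK1002, with or without S9 mix, in 96-well format. β-galactosidase read colorimetrically with ONPG substrate. Output given as relative units and induction factor (IF). The run is valid if positive controls reach IF ≥2. A compound counts as genotoxic at IF ≥2 at a concentration giving ≥80% bacterial survival.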

Data set [2] is described as follows: Toxicity in BALB/c mouse infected with Trypanosoma cruzi MHOM/Pe/2011/Arequipa;DTU 5 bloodstream trypomastigote assessed as decrease in serum alkaline phosphatase level in acute phase at 20 mg/kg/day, po administered for 5 consecutive days starting from day 8 post infection and measured on day 100 post infection by biochemical analysis relative to control. More on the design: scale not given: the % may be the effect or the level left. Type of data set: organism-based. Particulars: in vivo. In a few lines:
(§2)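 Female BALB/c mice (10–12 weeks, 14–20 g; groups of three) were infected i.p. with 5 × 10^5 Arequipa bloodstream trypomastigotes. Dosing was oral at 20 mg/kg/day for 5 days, from day 8 pi (acute) or day 70 pi (chronic), as a 2 mg/ml suspension in 5% DMSO/0.5% HPMC; controls received vehicle. Cyclophosphamide 200 mg/kg i.p. was given at day 80 pi. Serum was collected 2 days post-treatment and at necropsy by cardiac puncture and compared with infected untreated controls.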

Data set [3] in a line: Toxicity in BALB/c mouse infected with Trypanosoma cruzi MHOM/Pe/2011/Arequipa;DTU 5 bloodstream trypomastigote assessed as decrease in serum uric acid level in acute phase at 20 mg/kg/day, po administered for 5 consecutive days starting from day 8 post infection and measured on day 100 post infection by biochemical analysis relative to control. The data set is classed as organism-based. More on the design: scale not given: the % may be the effect or the level left. Particulars: in vivo. In a few lines: as §2

The nature of data set [4]: Genotoxicity in Salmonella typhimurium TA1535 harboring pSK1002 assessed as umu gene induction at 0.5 mg/ml in presence of Sprague-Dawley rat liver S9 fraction metabolic activation by SOS/umu assay relative to control. Type of data set: toxicity, subcellular. Particulars: salmonella enterica subsp. enterica serovar typhimurium, read-out: FC. In outline: as §1
A short description of data set [5]: Inhibition of Trypanosoma cruzi MHOM/Pe/2011/Arequipa;DTU 5 epimastigote Fe-SOD. In a few lines: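 Fe-SOD excreted by exponentially growing T. cruzi Arequipa epimastigotes cultured in supplemented MTL at 28 °C. Protein quantified by Bradford. SOD activity measured by the Beyer–Fridovich method. IC50 from inhibition curves by nonlinear regression. Mean of three independent determinations ± standard deviation.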

The nature of data set [6]: Genotoxicity in Salmonella typhimurium TA1535 harboring pSK1002 assessed as survival at 0.063 mg/ml in absence of Sprague-Dawley rat liver S9 fraction metabolic activation by SOS/umu assay relative to control. The data set is classed as toxicity. Conditions: salmonella enterica subsp. enterica serovar typhimurium, read-out: Survival. In outline: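 Survival of S. typhimurium TA1535/pSK1002 exposed to a range of compound concentrations with or without S9 mix in 96-well format. Survival percentage measured as the cytotoxicity arm of the SOS/umu test. Concentrations with survival ≥80% are counted as non-cytotoxic.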

Data set [7] in a line: Genotoxicity in Salmonella typhimurium TA1535 harboring pSK1002 assessed as umu gene induction at 0.125 mg/ml in absence of Sprague-Dawley rat liver S9 fraction metabolic activation by SOS/umu assay relative to control. Type of data set: toxicity. Particulars: salmonella enterica subsp. enterica serovar typhimurium, read-out: FC. In outline:
as §1

Data set [8] can be described thus: Genotoxicity in Salmonella typhimurium TA1535 harboring pSK1002 assessed as umu gene induction at 0.016 mg/ml in absence of Sprague-Dawley rat liver S9 fraction metabolic activation by SOS/umu assay relative to control. Type of data set: toxicity. Conditions: salmonella enterica subsp. enterica serovar typhimurium, read-out: FC. In a few lines: as §1
Data set [9] in a line: Genotoxicity in Salmonella typhimurium TA1535 harboring pSK1002 assessed as survival at 0.002 mg/ml in absence of Sprague-Dawley rat liver S9 fraction metabolic activation by SOS/umu assay relative to control. The data set is classed as toxicity. Conditions: salmonella enterica subsp. enterica serovar typhimurium, read-out: Survival. In a few lines: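 Salmonella typhimurium TA1535/pSK1002 was exposed to compounds at several concentrations with or without S9 mix, and bacterial survival % was measured. β-galactosidase induction was measured colorimetrically with ONPG substrate. Genotoxicity was counted where IF ≥ 2 at ≥80% survival; runs were valid if positive controls reached IF ≥ 2.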

Data set [10] in a line: Genotoxicity in Salmonella typhimurium TA1535 harboring pSK1002 assessed as umu gene induction at 0.5 mg/ml in absence of Sprague-Dawley rat liver S9 fraction metabolic activation by SOS/umu assay relative to control. Type of data set: toxicity. Conditions: salmonella enterica subsp. enterica serovar typhimurium, read-out: FC. In outline:
as §1

The nature of data set [11]: Toxicity in BALB/c mouse infected with Trypanosoma cruzi MHOM/Pe/2011/Arequipa;DTU 5 bloodstream trypomastigote assessed as change in serum alkaline phosphatase level in chronic phase at 20 mg/kg/day, po administered for 5 consecutive days starting from day 70 post infection and measured at day 76 post infection relative to control. Conditions: in vivo. The data set is classed as organism-based. In outline: as §2

Data set [12] deals with Trypanosoma cruzi. Kind of data set: Trypanocidal activity against Trypanosoma cruzi trypomastigote form infected in African green monkey Vero cells assessed as ratio of infected cells at 25 uM measured after 72 hrs by Giemsa staining based assay relative to control. Type of data set: functional. In a few lines: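 Vero cells in RPMI with 10% heat-inactivated FBS, seeded at 1 × 10^4/well on coverslips for 24 h at 37 °C, 5% CO2. Infected with bloodstream trypomastigotes at MOI 10:1 for 24 h, then washed three times with PBS. Compounds added at 3.1–50 µM for 72 h. Infected cells counted after Giemsa staining. Triplicates, two separate determinations.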

Data set [13] is described as follows: Toxicity in BALB/c mouse infected with Trypanosoma cruzi MHOM/Pe/2011/Arequipa;DTU 5 bloodstream trypomastigote assessed as decrease in serum urea level in chronic phase at 20 mg/kg/day, po administered for 5 consecutive days starting from day 70 post infection measured on day 100 post infection relative to control. The data set is classed as organism-based. Further details: scale not given: the % may be the effect or the level left. Conditions: in vivo. In a few lines: as §2

Data set [14] in a line: Mutagenecity against Salmonella typhimurium TA1535 assessed as number of colonies at 7.4 ug/plate in absence of Sprague-Dawley rat S9 measured after 48 hrs by Ames test (reference value: 13.3 +/- 2.5). Type of data set: toxicity. Particulars: salmonella enterica subsp. enterica serovar typhimurium, s9, 48 h. On the technique in general: The Ames test detects mutagens through reverse mutation in bacteria.

Data set [15] can be described thus: Toxicity in BALB/c mouse infected with Trypanosoma cruzi MHOM/Pe/2011/Arequipa;DTU 5 bloodstream trypomastigote assessed as change in serum lactate dehydrogenase level in chronic phase at 20 mg/kg/day, po administered for 5 consecutive days starting from day 70 post infection measured on day 100 post infection relative to control. The data set is classed as organism-based. Particulars: in vivo.

The nature of data set [16]: Mutagenecity against Salmonella typhimurium TA1535 assessed as number of colonies at 66.7 ug/plate in presence of Sprague-Dawley rat S9 measured after 48 hrs by Ames test (reference value: 5 +/- 3.6). Type of data set: toxicity, subcellular. Particulars: salmonella enterica subsp. enterica serovar typhimurium, s9, 48 h.
A short description of data set [17]: Mutagenecity against Salmonella typhimurium TA97a assessed as number of colonies at 200 ug/plate in absence of Sprague-Dawley rat S9 […] measured after 48 hrs by Ames test ( Rvb = 37 +/- 6.5). The data set is classed as toxicity. Particulars: salmonella enterica subsp. enterica serovar typhimurium, s9, 48 h.
The nature of data set [18]: Mutagenecity against Salmonella typhimurium TA1535 assessed as number of colonies at 7.4 […] in presence of Sprague-Dawley rat S9 measured after 48 hrs by Ames test (reference value: 5 +/- 3.6). The data set is classed as toxicity, subcellular. Particulars: salmonella enterica subsp. enterica serovar typhimurium, s9, 48 h.
Data set [19] is described as follows: Mutagenecity against Salmonella typhimurium TA97a assessed as number of colonies at 22.2 ug/plate in presence of Sprague-Dawley rat S9 with metabolic activation measured after 48 hrs by Ames test (reference value: 55 +/- 7.1). Particulars: salmonella enterica subsp. enterica serovar typhimurium, s9, 48 h. Type of data set: toxicity, subcellular.

As to `O=C(CCN1CCN(c2ccc(C(F)(F)F)cc2)CC1)c1ccc(O)cc1`, in data set [1], the fold induction at 0.004 mg/ml is 0.69. Also, the Activity entry in [2] and in data set [3] was “<= 30%” in each case. Also, the fold induction at 0.5 mg/ml amounted to 0.74 in data set [4] and 0.43 in data set [10]. Moreover, the IC50 in data set [5] is 4.3 µM. Also, the viability at 0.063 mg/ml in [6] worked out at 117%. Further, in [7], the fold induction at 0.125 mg/ml came to 0.7. Further, the fold induction at 0.016 mg/ml in data set [8] was 0.74. Moreover, the viability at 0.002 mg/ml in data set [9] came out at 116%.
As for `O=C(Cn1ccnc1[N+](=O)[O-])NCc1ccccc1` [BENZNIDAZOLE], the Activity result is on record as “<= 10%” in data set [3], above 10% in [11] and “<= 30%” in data set [13]. Further, the Ratio in data set [12] was 18%.
Take `O=C(CCN1CCN(c2ccc(Cl)cc2)CC1)c1ccc(O)cc1`: the Activity in [14] is on record as 2.3; in data set [2], “<= 10%”; in data set [15], above 10%; in data set [16] it was 3.3; in data set [11] it was above 10%; in [17] it was 32.3. Besides, the Activity in [18] is recorded as 5.5; in data set [13], “<= 10%”; in data set [19], 38.3. The fold induction at 0.004 mg/ml in data set [1] is 0.68. Also, the fold induction at 0.5 mg/ml came to 0.46 in data set [4] and 0.26 in [10]. In data set [5], the IC50 worked out at 3.9 µM. For the same compound, the viability at 0.063 mg/ml in data set [6] was 125%. In data set [7], the fold induction at 0.125 mg/ml was 0.45. The fold induction at 0.016 mg/ml in [8] is 0.66. For the same compound, the viability at 0.002 mg/ml in data set [9] amounted to 109%. For the same compound, the Ratio in [12] came out at 19%.
